Laboratory results reported in ChEMBL document CHEMBL1142148, “Antibiotic susceptibility profile of bifidobacteria as affected by oxgall, acid, and hydrogen peroxide stress” (2007).
Converted amounts (≈) assume the structure as drawn.

What was measured:
Bifidobacterium breve [1] = experiment: Antimicrobial activity against 90 mins oxgall-stressed Bifidobacterium breve R0070 after 18 hrs; type: functional
In short: (§1)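 Cells pelleted from mid-log MRS culture and resuspended in MRS (initial pH 6.5) with 0.3% (wt/vol) oxgall for 90 min anaerobically at 37°C. They were then regrown in MRS pH 6.5 for 24 h (footnote: 18 h) anaerobically and tested for MIC by the same broth microdilution assay. Median of four repetitions.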

Bifidobacterium breve [2] = experiment: Antimicrobial activity against 90 mins hydrogen peroxide-stressed Bifidobacterium breve R0070 after 18 hrs; type: functional
In short: (§2)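 Stress applied for 90 min at 37°C under anaerobic conditions, using MRS (initial pH 6.5) containing H2O2 at each strain's own inhibitory concentration. The H2O2 level was set beforehand by microplate tolerance testing. Challenged cells were regrown in MRS for 24 h (footnote: 18 h) before MIC testing by broth microdilution. Median of four repetitions.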

[3] = test system: Bifidobacterium pseudolongum; experiment: Antimicrobial activity against 60 min 1 M HCl-stressed Bifidobacterium pseudolongum ATCC 25562 after 18 hrs; type: functional
In short: (§3)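 Mid-log MRS culture pelleted and resuspended in MRS broth brought to pH 2.0 with 1 M HCl, held anaerobically at 37°C for 60 min, then subcultured in MRS (pH 6.5) for 24 h anaerobically before MIC testing by broth microdilution (as for unstressed cells). Table footnote gives 18 h anaerobic regrowth after the stress. MIC is the median of four repetitions.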

Bifidobacterium longum [4] = experiment: Antimicrobial activity against 90 mins hydrogen peroxide-stressed Bifidobacterium longum R0175 after 18 hrs; type: functional; in short: as §2
Bifidobacterium breve [5] = experiment: Antimicrobial activity against 60 min 1 M HCl-stressed Bifidobacterium breve ATCC 15700 after 18 hrs; type: functional; in short: as §3
Bifidobacterium longum [6] = experiment: Antimicrobial activity against 90 mins hydrogen peroxide-stressed Bifidobacterium longum ATCC 15708 after 18 hrs; type: functional; in short: as §2
[7] = Antimicrobial activity against 60 min 1 M HCl-stressed Bifidobacterium infantis ATCC 15697 after 18 hrs; type: functional, Bifidobacterium longum subsp. infantis; details: Bifidobacterium longum; in short: as §3
Bifidobacterium longum [8] = experiment: Antimicrobial activity against 60 min 1 M HCl-stressed Bifidobacterium longum P/N 601377 after 18 hrs; type: functional; in short: as §3
[9] = Antimicrobial activity against 90 mins oxgall-stressed Bifidobacterium infantis ATCC 15697 after 18 hrs; type: functional, Bifidobacterium longum subsp. infantis; details: Bifidobacterium longum; in short: as §1
Bifidobacterium animalis [10] = experiment: Antimicrobial activity against Bifidobacterium animalis ATCC 27536; type: functional
In short: (§4)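 Broth microdilution in MRS plus 0.05% L-cysteine-HCl. Mid-log culture adjusted to OD650 0.1, giving about 2.5 × 10^4 to 5.0 × 10^4 CFU/well, then added to twofold serial dilutions of agent. Plates incubated anaerobically at 37°C for 18 h and read at OD650. MIC is the lowest concentration matching the uninoculated blank OD, taken as the median of four repeats.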

Bifidobacterium longum [11] = experiment: Antimicrobial activity against 60 min 1 M HCl-stressed Bifidobacterium longum R0175 after 18 hrs; type: functional; in short: as §3
Bifidobacterium animalis [12] = experiment: Antimicrobial activity against 60 min 1 M HCl-stressed Bifidobacterium animalis ATCC 27536 after 18 hrs; type: functional; in short: as §3
Bifidobacterium bifidum [13] = experiment: Antimicrobial activity against 90 mins oxgall-stressed Bifidobacterium bifidum BB12 after 18 hrs; type: functional; in short: as §1
Bifidobacterium bifidum [14] = experiment: Antimicrobial activity against 60 min 1 M HCl-stressed Bifidobacterium bifidum R0071 after 18 hrs; type: functional; in short: as §3
Bifidobacterium longum [15] = experiment: Antimicrobial activity against 90 mins oxgall-stressed Bifidobacterium longum ATCC 15707 after 18 hrs; type: functional; in short: as §1
Bifidobacterium longum [16] = experiment: Antimicrobial activity against Bifidobacterium longum R0175; type: functional; in short: as §4
[17] = test system: Bifidobacterium thermophilum; experiment: Antimicrobial activity against 90 mins hydrogen peroxide-stressed Bifidobacterium thermophilum ATCC 25866 after 18 hrs; type: functional; in short: as §2
Bifidobacterium bifidum [18] = experiment: Antimicrobial activity against 60 min 1 M HCl-stressed Bifidobacterium bifidum BB12 after 18 hrs; type: functional; in short: as §3
[19] = test system: Bifidobacterium thermophilum; experiment: Antimicrobial activity against 90 mins oxgall-stressed Bifidobacterium thermophilum ATCC 25866 after 18 hrs; type: functional; in short: as §1
Bifidobacterium breve [20] = experiment: Antimicrobial activity against 90 mins hydrogen peroxide-stressed Bifidobacterium breve ATCC 15700 after 18 hrs; type: functional; in short: as §2
[21] = test system: Bifidobacterium thermophilum; experiment: Antimicrobial activity against Bifidobacterium thermophilum ATCC 25866; type: functional; in short: as §4
Bifidobacterium longum [22] = experiment: Antimicrobial activity against 90 mins hydrogen peroxide-stressed Bifidobacterium longum P/N 601377 after 18 hrs; type: functional; in short: as §2
Bifidobacterium breve [23] = experiment: Antimicrobial activity against 90 mins oxgall-stressed Bifidobacterium breve ATCC 15700 after 18 hrs; type: functional; in short: as §1
Bifidobacterium animalis [24] = experiment: Antimicrobial activity against 90 mins oxgall-stressed Bifidobacterium animalis ATCC 27536 after 18 hrs; type: functional; in short: as §1
Bifidobacterium longum [25] = experiment: Antimicrobial activity against 90 mins hydrogen peroxide-stressed Bifidobacterium longum ATCC 15707 after 18 hrs; type: functional; in short: as §2
Bifidobacterium breve [26] = experiment: Antimicrobial activity against Bifidobacterium breve R0070; type: functional; in short: as §4
Bifidobacterium breve [27] = experiment: Antimicrobial activity against Bifidobacterium breve ATCC 15700; type: functional; in short: as §4
Bifidobacterium bifidum [28] = experiment: Antimicrobial activity against 90 mins hydrogen peroxide-stressed Bifidobacterium bifidum BB12 after 18 hrs; type: functional; in short: as §2
Bifidobacterium longum [29] = experiment: Antimicrobial activity against 60 min 1 M HCl-stressed Bifidobacterium longum ATCC 15707 after 18 hrs; type: functional; in short: as §3
Bifidobacterium bifidum [30] = experiment: Antimicrobial activity against 90 mins oxgall-stressed Bifidobacterium bifidum ATCC 15696 after 18 hrs; type: functional; in short: as §1
[31] = Antimicrobial activity against Bifidobacterium infantis ATCC 15697; type: functional, Bifidobacterium longum subsp. infantis; details: Bifidobacterium longum; in short: as §4
Bifidobacterium longum [32] = experiment: Antimicrobial activity against Bifidobacterium longum ATCC 15707; type: functional; in short: as §4
Bifidobacterium bifidum [33] = experiment: Antimicrobial activity against Bifidobacterium bifidum R0071; type: functional; in short: as §4
Bifidobacterium animalis [34] = experiment: Antimicrobial activity against 90 mins hydrogen peroxide-stressed Bifidobacterium animalis ATCC 27536 after 18 hrs; type: functional; in short: as §2
Bifidobacterium longum [35] = experiment: Antimicrobial activity against Bifidobacterium longum P/N 601377; type: functional; in short: as §4
Bifidobacterium breve [36] = experiment: Antimicrobial activity against 60 min 1 M HCl-stressed Bifidobacterium breve R0070 after 18 hrs; type: functional; in short: as §3
Bifidobacterium bifidum [37] = experiment: Antimicrobial activity against 90 mins hydrogen peroxide-stressed Bifidobacterium bifidum R0071 after 18 hrs; type: functional; in short: as §2
Bifidobacterium bifidum [38] = experiment: Antimicrobial activity against Bifidobacterium bifidum ATCC 15696; type: functional; in short: as §4
[39] = test system: Bifidobacterium pseudolongum; experiment: Antimicrobial activity against Bifidobacterium pseudolongum ATCC 25562; type: functional; in short: as §4
Bifidobacterium longum [40] = experiment: Antimicrobial activity against Bifidobacterium longum ATCC 15708; type: functional; in short: as §4
Bifidobacterium bifidum [41] = experiment: Antimicrobial activity against 90 mins oxgall-stressed Bifidobacterium bifidum R0071 after 18 hrs; type: functional; in short: as §1
[42] = test system: Bifidobacterium pseudolongum; experiment: Antimicrobial activity against 90 mins oxgall-stressed Bifidobacterium pseudolongum ATCC 25562 after 18 hrs; type: functional; in short: as §1
Bifidobacterium longum [43] = experiment: Antimicrobial activity against 90 mins oxgall-stressed Bifidobacterium longum ATCC 15708 after 18 hrs; type: functional; in short: as §1
Bifidobacterium bifidum [44] = experiment: Antimicrobial activity against Bifidobacterium bifidum BB12; type: functional; in short: as §4
Bifidobacterium longum [45] = experiment: Antimicrobial activity against 90 mins oxgall-stressed Bifidobacterium longum P/N 601377 after 18 hrs; type: functional; in short: as §1
Bifidobacterium longum [46] = experiment: Antimicrobial activity against 90 mins oxgall-stressed Bifidobacterium longum R0175 after 18 hrs; type: functional; in short: as §1
[47] = test system: Bifidobacterium thermophilum; experiment: Antimicrobial activity against 60 min 1 M HCl-stressed Bifidobacterium thermophilum ATCC 25866 after 18 hrs; type: functional; in short: as §3

Compound: Cc1onc(-c2ccccc2Cl)c1C(=O)N[C@@H]1C(=O)N2[C@@H]1SC(C)(C)[C@@H]2C(=O)O [CLOXACILLIN]
- MIC (Bifidobacterium breve [1]): 31.2 µg/mL (≈ 71.6 µM)
- MIC (Bifidobacterium breve [2]): 15.6 µg/mL (≈ 35.8 µM)
- MIC [3]: 0.98 µg/mL (≈ 2.25 µM)
- MIC (Bifidobacterium longum [4]): 31.2 µg/mL (≈ 71.6 µM)
- MIC (Bifidobacterium breve [5]): 125 µg/mL (≈ 287 µM)
- MIC (Bifidobacterium longum [6]): 7.8 µg/mL (≈ 17.9 µM)
- MIC [7]: 125 µg/mL (≈ 287 µM)
- MIC (Bifidobacterium longum [8]): 0.98 µg/mL (≈ 2.25 µM)
- MIC [9]: 125 µg/mL (≈ 287 µM)
- MIC (Bifidobacterium animalis [10]): 3.9 µg/mL (≈ 8.95 µM)
- MIC (Bifidobacterium longum [11]): 0.98 µg/mL (≈ 2.25 µM)
- MIC (Bifidobacterium animalis [12]): 3.9 µg/mL (≈ 8.95 µM)
- MIC (Bifidobacterium bifidum [13]): 1.9 µg/mL (≈ 4.36 µM)
- MIC (Bifidobacterium bifidum [14]): 15.6 µg/mL (≈ 35.8 µM)
- MIC (Bifidobacterium longum [15]): 125 µg/mL (≈ 287 µM)
- MIC (Bifidobacterium longum [16]): 62.5 µg/mL (≈ 143 µM)
- MIC [17]: 7.8 µg/mL (≈ 17.9 µM)
- MIC (Bifidobacterium bifidum [18]): 0.98 µg/mL (≈ 2.25 µM)
- MIC [19]: 62.5 µg/mL (≈ 143 µM)
- MIC (Bifidobacterium breve [20]): 3.9 µg/mL (≈ 8.95 µM)
- MIC [21]: 15.6 µg/mL (≈ 35.8 µM)
- MIC (Bifidobacterium longum [22]): 31.2 µg/mL (≈ 71.6 µM)
- MIC (Bifidobacterium breve [23]): 3.9 µg/mL (≈ 8.95 µM)
- MIC (Bifidobacterium animalis [24]): 125 µg/mL (≈ 287 µM)
- MIC (Bifidobacterium longum [25]): 0.98 µg/mL (≈ 2.25 µM)
- MIC (Bifidobacterium breve [26]): 31.2 µg/mL (≈ 71.6 µM)
- MIC (Bifidobacterium breve [27]): 15.6 µg/mL (≈ 35.8 µM)
- MIC (Bifidobacterium bifidum [28]): 1.9 µg/mL (≈ 4.36 µM)
- MIC (Bifidobacterium longum [29]): 15.6 µg/mL (≈ 35.8 µM)
- MIC (Bifidobacterium bifidum [30]): 62.5 µg/mL (≈ 143 µM)
- MIC [31]: 15.6 µg/mL (≈ 35.8 µM)
- MIC (Bifidobacterium longum [32]): 15.6 µg/mL (≈ 35.8 µM)
- MIC (Bifidobacterium bifidum [33]): 15.6 µg/mL (≈ 35.8 µM)
- MIC (Bifidobacterium animalis [34]): 3.9 µg/mL (≈ 8.95 µM)
- MIC (Bifidobacterium longum [35]): 31.2 µg/mL (≈ 71.6 µM)
- MIC (Bifidobacterium breve [36]): 15.6 µg/mL (≈ 35.8 µM)
- MIC (Bifidobacterium bifidum [37]): 31.2 µg/mL (≈ 71.6 µM)
- MIC (Bifidobacterium bifidum [38]): 7.8 µg/mL (≈ 17.9 µM)
- MIC [39]: 3.9 µg/mL (≈ 8.95 µM)
- MIC (Bifidobacterium longum [40]): 7.8 µg/mL (≈ 17.9 µM)
- MIC (Bifidobacterium bifidum [41]): 62.5 µg/mL (≈ 143 µM)
- MIC [42]: 62.5 µg/mL (≈ 143 µM)
- MIC (Bifidobacterium longum [43]): 125 µg/mL (≈ 287 µM)
- MIC (Bifidobacterium bifidum [44]): 0.98 µg/mL (≈ 2.25 µM)
- MIC (Bifidobacterium longum [45]): 62.5 µg/mL (≈ 143 µM)
- MIC (Bifidobacterium longum [46]): 125 µg/mL (≈ 287 µM)
- MIC [47]: 31.2 µg/mL (≈ 71.6 µM)
